Source: ChEMBL document CHEMBL3085768, “Structure-guided design of potent diazobenzene inhibitors for the BET bromodomains” (J Med Chem, 2013)
Activity calls are given as the source filed them. The rule behind the calls is not given here.

Assays:
[1] = target: T1, Bromodomain-containing protein 4 (Homo sapiens, UniProt O60885); assay: Displacement of fluorescein-labeled MS574 from recombinant human BRD4 BrD1 after 1 hr by fluorescence anisotropy assay; conditions: for Ki: read-out: Ki
Outline: (§1)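 Competition fluorescence anisotropy with His-tag-removed recombinant bromodomain (Ni-IDA purified, thrombin cleaved) at 0.25–1 µM, chosen so that 50–80% of probe is bound. FITC-labeled probe at 80 nM (≤2Kd), unlabeled ligand titrated, in PBS pH 7.4, read after 1 h at 25 °C. IC50 from curve fit, converted to Ki with the Nikolovska-Coleska correction to Cheng-Prusoff (one-site competitive). The resolvable Ki is limited by the probe Kd.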

[2] = target: T1, Bromodomain-containing protein 4; assay: Displacement of fluorescein-labeled MS574 from recombinant human BRD4 BrD2 after 1 hr by fluorescence anisotropy assay; outline: as §1

Compound	Ki [1] [µM]	Ki [2] [µM]	inhibition [1]	inhibition [2]
O=S(=O)(Nc1ccccn1)c1ccc(/N=N/c2ccc(O)c(Cl)c2)cc1	1.3	6.16		
COc1ccc(NS(=O)(=O)c2ccc(/N=N/c3cc(C)c(O)c(C)c3)cc2)nc1	0.5	2.23		
Cc1cc(/N=N/c2ccc(S(=O)(=O)N(C)c3ccccn3)cc2)cc(C)c1O	7.89	7.12		
Cc1cc(/N=N/c2ccc(S(=O)(=O)Nc3ccccn3)cc2)cc(Cl)c1O	1.4	4.81		
COc1cc(/N=N/c2cc(C)c(O)c(C)c2)ccc1S(=O)(=O)Nc1ccccn1	3.13	7.77		
Cc1cc(/N=N/c2ccc(S(=O)(=O)Nc3ccccn3)cc2)cc(O)c1O	2.39	3.27		
Cc1cc(/N=N/c2ccc(S(=O)(=O)Nc3ccccn3)cc2)ccc1O	6.43	8.2		
Cc1cc(/N=N/c2cc(S(=O)(=O)O)c(C)cc2C)c(N)cc1O [ISCHEMIN]	10.8	19.7		
CC1(C)Cc2c(/N=N/c3ccc(S(=O)(=O)Nc4ccccn4)cc3)ccc(O)c2O1			Active	
Cc1cc(/N=N/c2cccc(S(=O)(=O)Nc3ccccn3)c2)cc(C)c1O	5.97	40.4		
O=S(=O)(Nc1ccccn1)c1ccc(/N=N/c2cc(Cl)c(O)c(Cl)c2)cc1	1.27	4.89		
O=S(=O)(Nc1ccccn1)c1ccc(/N=N/c2ccc(O)c(C(F)(F)F)c2)cc1	9.45	6.83		
Cc1cc(/N=N/c2ccc(S(=O)(=O)Nc3ccc(Cl)cn3)cc2)cc(C)c1O	0.73	5.84		
Cc1cc(/N=N/c2ccc(S(=O)(=O)Nc3ccccn3)cc2)cc(Br)c1O	2.79	4.48		
Cc1cc(/N=N/c2ccc(S(=O)(=O)Nc3ccc(Br)cn3)cc2)cc(C)c1O	6.54	38.7		
Cc1cc(/N=N/c2ccc(S(=O)(=O)Nc3cccc(C(F)(F)F)c3)cc2)cc(C)c1O	6.13	7.77		
CC(C)c1cc(/N=N/c2ccc(S(=O)(=O)Nc3ccccn3)cc2)cc(C(C)C)c1O			inactive	inactive

Compound	Ki [1] [µM]	Ki [2] [µM]	inhibition [1]	inhibition [2]
Cc1nc(/N=N/c2ccc(S(=O)(=O)Nc3ccccn3)cc2)c(C)c(C)c1O	6.02	9.1		
O=S(=O)(Nc1ccccn1)c1ccc(/N=N/c2ccc(O)c3c2CCCC3)cc1			Active	
O=S(=O)(Nc1ccccn1)c1ccc(/N=N/c2ccc(O)c(O)c2)cc1	4.59	3.91		
Cc1cc(/N=N/c2ccc(S(=O)(=O)Nc3ccccn3)cc2)nc(C)c1O	2.31	24.6		
Cc1cc(/N=N/c2ccc(S(=O)(=O)Nc3ccc(C(F)(F)F)cc3)cc2)cc(C)c1O	10.7	7.14		
Cc1cc(/N=N/c2ccc(S(=O)(=O)Nc3cc(Cl)ccn3)cc2)cc(C)c1O	0.9	5.92		
Cc1nc(/N=N/c2ccc(S(=O)(=O)Nc3ccccn3)cc2)c(CO)c(C)c1O			inactive	
CC(C)(C)c1cc(/N=N/c2ccc(S(=O)(=O)Nc3ccccn3)cc2)cc(C(C)(C)C)c1O			inactive	inactive
COc1cc(/N=N/c2ccc(S(=O)(=O)Nc3ccccn3)cc2)c(N)cc1O	1.28	5.39		
Cc1cc(C)c(S(=O)(=O)O)cc1/N=N/c1cc(C)c(O)c(C)c1	4.92	6.37		
O=S(=O)(Nc1ccccn1)c1ccc(/N=N/c2cc(Br)c(O)c(Br)c2)cc1	0.52	4.29		
Cc1cc(/N=N/c2ccc(S(=O)(=O)Nc3ccc(F)cn3)cc2)cc(C)c1O	1.3	3.44		
O=S(=O)(Nc1ccccn1)c1ccc(/N=N/c2ccc(O)c3ccccc23)cc1			Active	
O=S(=O)(Nc1ccccn1)c1ccc(/N=N/c2ccc(O)c3c2NCCC3)cc1			Active	
Cc1nc(/N=N/c2ccc(S(=O)(=O)Nc3ccccn3)cc2)c(CO)c(CN)c1O			inactive	
Cc1nc(/N=N/c2ccc(S(=O)(=O)Nc3ccccn3)cc2)c(CO)c(C=O)c1O			inactive	
